{"source": "ChEMBL document CHEMBL5724801", "about": "“EUbOPEN Chemogenomics Library - Multiplex” (2024)", "note": "Several values for one entry are separate records, joined by “and”; a condition that tells them apart may be missing. Equal entries are not always repeated."}
{"tested_on": "Fibroblast", "experiment": "(§1) Multiplex assay against human fibroblast", "assay_type": "toxicity, cell-based", "conditions": "12 h, 1 µM, compound concentration 1 uM", "method_in_brief": "(§2)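 Cells stained live at seeding with Hoechst33342, BioTracker Green Microtubule Cytoskeleton Dye, MitoTracker Red and Annexin V Alexa Fluor 680 were imaged on a CQ1 microscope at 37°C and 5% CO2 after compound addition. Their classification by CellPathfinder machine-learning gating ran from Hoechst high-intensity objects versus normal cells, to healthy, pyknosed or fragmented nuclei among normal cells, to mitotic or apoptotic among pyknosed cells. Tubulin, mitochondrial-mass and membrane-permeability phenotypes are per cents of healthy-nucleus cells.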", "units": {"Population Hoechst High Intensity Objects (%)": "%", "Population Normal (%)": "%"}}
{"smiles": "Cl.Cl.N#Cc1ccc(O[C@@H]2c3ccccc3C[C@H]2N2CCC[C@@H](N)C2)c(Cl)c1", "Population Apoptotic (%)": "13.21% and 14.29%", "Population Fragmented Nuclei (%)": "8.33% and 10.47%", "Population Healthy Nuclei (%)": "57.69% and 74.87%", "Population Hoechst High Intensity Objects (%)": 0, "Population Membrane Permeable-Phenotype (%)": "6.67% and 4.9%", "Population Mitochondria Different-Phenotype (%)": "20% and 19.58%", "Population Mitotic Cells (%)": "86.79% and 85.71%", "Population Normal (%)": 100, "Population Pyknosed Nuclei (%)": "33.97% and 14.66%", "Population Tubulin-Different-Phenotype (%)": "35.56% and 58.04%", "Total Cell Count": "156 and 191"}
{"tested_on": "Fibroblast", "experiment": "as §1", "assay_type": "toxicity, cell-based", "conditions": "12 h, 10 µM, compound concentration 10 uM", "method_in_brief": "as §2", "units": {"Population Hoechst High Intensity Objects (%)": "%"}}
{"smiles": "Cl.Cl.N#Cc1ccc(O[C@@H]2c3ccccc3C[C@H]2N2CCC[C@@H](N)C2)c(Cl)c1", "Population Apoptotic (%)": "14.81% and 27.63%", "Population Fragmented Nuclei (%)": "18.93% and 7.94%", "Population Healthy Nuclei (%)": "49.11% and 64.62%", "Population Hoechst High Intensity Objects (%)": 0, "Population Membrane Permeable-Phenotype (%)": "3.61% and 6.15%", "Population Mitochondria Different-Phenotype (%)": "62.65% and 43.58%", "Population Mitotic Cells (%)": "85.19% and 72.37%", "Population Normal (%)": "100%", "Population Pyknosed Nuclei (%)": "31.95% and 27.44%", "Population Tubulin-Different-Phenotype (%)": "78.31% and 88.83%", "Total Cell Count": "169 and 277"}
{"smiles": "CCC(=O)N1CCN(c2ccc(-n3c(=O)ccc4cnc5ccc(-c6cnc7ccccc7c6)cc5c43)cc2C(F)(F)F)CC1", "note": "[TORIN1]", "Population Healthy Nuclei (%)": "60% and 44%", "Population Membrane Permeable-Phenotype (%)": "1%", "Population Mitochondria Different-Phenotype (%)": "5% and 0%", "Population Mitotic Cells (%)": "72% and 65%", "Population Normal (%)": "94% and 90%", "Population Tubulin-Different-Phenotype (%)": "62% and 64%", "Total Cell Count": "155 and 131"}
{"tested_on": "Fibroblast", "experiment": "as §1", "assay_type": "toxicity, cell-based", "conditions": "24 h, 1 µM, compound concentration 1 uM", "method_in_brief": "as §2", "units": {"Population Hoechst High Intensity Objects (%)": "%", "Population Normal (%)": "%"}}
{"smiles": "Cl.Cl.N#Cc1ccc(O[C@@H]2c3ccccc3C[C@H]2N2CCC[C@@H](N)C2)c(Cl)c1", "Population Fragmented Nuclei (%)": "6.79% and 14.63%", "Population Healthy Nuclei (%)": "62.35% and 76.59%", "Population Hoechst High Intensity Objects (%)": 0, "Population Membrane Permeable-Phenotype (%)": "4.95% and 3.18%", "Population Mitochondria Different-Phenotype (%)": "18.81% and 13.38%", "Population Mitotic Cells (%)": "98% and 77.78%", "Population Normal (%)": 100, "Population Tubulin-Different-Phenotype (%)": "36.63% and 57.32%", "Total Cell Count": "162 and 205"}
{"tested_on": "Fibroblast", "experiment": "as §1", "assay_type": "toxicity, cell-based", "conditions": "24 h, 10 µM, compound concentration 10 uM", "method_in_brief": "as §2", "units": {"Population Hoechst High Intensity Objects (%)": "%"}}
{"smiles": "Cl.Cl.N#Cc1ccc(O[C@@H]2c3ccccc3C[C@H]2N2CCC[C@@H](N)C2)c(Cl)c1", "Population Apoptotic (%)": "29.27% and 37.5%", "Population Fragmented Nuclei (%)": "11.58% and 4.05%", "Population Healthy Nuclei (%)": "66.84% and 78.5%", "Population Hoechst High Intensity Objects (%)": 0, "Population Membrane Permeable-Phenotype (%)": "2.36% and 3.17%", "Population Mitochondria Different-Phenotype (%)": "70.08% and 55.16%", "Population Mitotic Cells (%)": "70.73% and 62.5%", "Population Normal (%)": "100%", "Population Pyknosed Nuclei (%)": "21.58% and 17.45%", "Population Tubulin-Different-Phenotype (%)": "85.83% and 88.1%", "Total Cell Count": "190 and 321"}
{"smiles": "CCC(=O)N1CCN(c2ccc(-n3c(=O)ccc4cnc5ccc(-c6cnc7ccccc7c6)cc5c43)cc2C(F)(F)F)CC1", "note": "[TORIN1]", "Population Healthy Nuclei (%)": "57%", "Population Membrane Permeable-Phenotype (%)": "0%", "Population Mitochondria Different-Phenotype (%)": "10% and 5%", "Population Mitotic Cells (%)": "66% and 56%", "Population Normal (%)": "96% and 93%", "Population Tubulin-Different-Phenotype (%)": "62% and 59%", "Total Cell Count": "137 and 128"}
{"tested_on": "Fibroblast", "experiment": "as §1", "assay_type": "toxicity, cell-based", "conditions": "48 h, 1 µM, compound concentration 1 uM", "method_in_brief": "as §2", "units": {"Population Hoechst High Intensity Objects (%)": "%", "Population Normal (%)": "%"}}
{"smiles": "Cl.Cl.N#Cc1ccc(O[C@@H]2c3ccccc3C[C@H]2N2CCC[C@@H](N)C2)c(Cl)c1", "Population Apoptotic (%)": "20% and 38.89%", "Population Fragmented Nuclei (%)": "13.79% and 11.43%", "Population Healthy Nuclei (%)": "78.82% and 80%", "Population Hoechst High Intensity Objects (%)": 0, "Population Membrane Permeable-Phenotype (%)": "1.88% and 1.79%", "Population Mitochondria Different-Phenotype (%)": "16.88% and 10.12%", "Population Mitotic Cells (%)": "80% and 61.11%", "Population Normal (%)": 100, "Population Pyknosed Nuclei (%)": "7.39% and 8.57%", "Population Tubulin-Different-Phenotype (%)": "32.5% and 59.52%", "Total Cell Count": "203 and 210"}
{"tested_on": "Fibroblast", "experiment": "as §1", "assay_type": "toxicity, cell-based", "conditions": "48 h, 10 µM, compound concentration 10 uM", "method_in_brief": "as §2", "units": {"Population Hoechst High Intensity Objects (%)": "%"}}
{"smiles": "Cl.Cl.N#Cc1ccc(O[C@@H]2c3ccccc3C[C@H]2N2CCC[C@@H](N)C2)c(Cl)c1", "Population Apoptotic (%)": "37.5% and 50%", "Population Healthy Nuclei (%)": "75.86% and 86.13%", "Population Hoechst High Intensity Objects (%)": 0, "Population Membrane Permeable-Phenotype (%)": "0.57% and 3.37%", "Population Mitochondria Different-Phenotype (%)": "42.61% and 26.22%", "Population Mitotic Cells (%)": "62.5% and 50%", "Population Normal (%)": "100%", "Population Pyknosed Nuclei (%)": "3.45% and 7.1%", "Population Tubulin-Different-Phenotype (%)": "79.55% and 86.89%", "Total Cell Count": "232 and 310"}
{"smiles": "CCC(=O)N1CCN(c2ccc(-n3c(=O)ccc4cnc5ccc(-c6cnc7ccccc7c6)cc5c43)cc2C(F)(F)F)CC1", "note": "[TORIN1]", "Population Apoptotic (%)": "80%", "Population Healthy Nuclei (%)": "72% and 62%", "Population Membrane Permeable-Phenotype (%)": "0% and 8%", "Population Mitotic Cells (%)": "20% and 46%", "Population Normal (%)": "96% and 95%", "Population Pyknosed Nuclei (%)": "10%", "Population Tubulin-Different-Phenotype (%)": "67% and 61%", "Total Cell Count": "127 and 136"}
